Test results reported in ChEMBL document CHEMBL1141357, “Bioactive polychlorinated bibenzyls from the liverwort Riccardia polyclada” (J Nat Prod, 2007).

Tests used:
Artemia salina = assay: Toxicity against brine shrimp by lethality test; assay type: organism-based; conditions: in vivo
Cladosporium herbarum [1] = assay: Growth inhibition of Cladosporium herbarum at 0.07 mg after 72 hrs; assay type: functional; conditions: read-out: IZ
Method in brief: (§1)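 TLC bioautography with a given dose applied per spot. Plates were sprayed with Cladosporium herbarum spores (5 × 10^5 cfu) in 4% malt extract medium. Growth-inhibition zones were read after 72 h at 27 °C.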

Spodoptera littoralis = assay: Antifeedant activity against Spodoptera littoralis larvae at 10 ug/disk by disk-choice assay; assay type: functional
Method in brief: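 Disk-choice feeding test with fifth-instar Spodoptera littoralis larvae at 10 µg/disk. Read-out is FR50: treated area eaten divided by 50% of the untreated area, scored when half of the untreated area had been eaten.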

Cladosporium herbarum [2] = assay: Growth inhibition of Cladosporium herbarum at 0.05 mg after 72 hrs; assay type: functional; conditions: read-out: IZ; method in brief: as §1
Cladosporium herbarum [3] = assay: Growth inhibition of Cladosporium herbarum at 0.25 mg after 72 hrs; assay type: functional; conditions: read-out: IZ; method in brief: as §1

Row | SMILES | LC50 (Artemia salina) [ppm] | zone of inhibition at 70 µg/disc (Cladosporium herbarum [1]) [mm] | FR50 (Spodoptera littoralis) | zone of inhibition at 50 µg/disc (Cladosporium herbarum [2]) [mm] | zone of inhibition at 250 µg/disc (Cladosporium herbarum [3]) [mm]
1 | COc1ccc(CCc2c(Cl)ccc(O)c2Cl)cc1Cl | 0.42 | 12 | 0.63 |  | 
2 | Oc1ccc(CCc2c(Cl)cc(Cl)c(O)c2Cl)cc1Cl | 2.39 | 20 | 0.43 |  | 
3 | COc1ccc(CCc2c(Cl)cc(Cl)c(O)c2Cl)cc1Cl | 1.71 |  |  | 0 | 
4 | COc1ccc(CCc2c(Cl)ccc(O)c2Cl)cc1 | 0.44 |  |  | 22 | 
5 | CC(=O)N1CCN(c2ccc(OC[C@H]3CO[C@](Cn4ccnc4)(c4ccc(Cl)cc4Cl)O3)cc2)CC1 [KETOCONAZOLE] | 14.9 |  |  |  | 15
